Results of several laboratories.
Lines come from different studies, so protocols differ.
Target: 3-phosphoinositide-dependent protein kinase 1 (PDPK1, Homo sapiens, UniProt O15530)
One construct used (O15530 1-556): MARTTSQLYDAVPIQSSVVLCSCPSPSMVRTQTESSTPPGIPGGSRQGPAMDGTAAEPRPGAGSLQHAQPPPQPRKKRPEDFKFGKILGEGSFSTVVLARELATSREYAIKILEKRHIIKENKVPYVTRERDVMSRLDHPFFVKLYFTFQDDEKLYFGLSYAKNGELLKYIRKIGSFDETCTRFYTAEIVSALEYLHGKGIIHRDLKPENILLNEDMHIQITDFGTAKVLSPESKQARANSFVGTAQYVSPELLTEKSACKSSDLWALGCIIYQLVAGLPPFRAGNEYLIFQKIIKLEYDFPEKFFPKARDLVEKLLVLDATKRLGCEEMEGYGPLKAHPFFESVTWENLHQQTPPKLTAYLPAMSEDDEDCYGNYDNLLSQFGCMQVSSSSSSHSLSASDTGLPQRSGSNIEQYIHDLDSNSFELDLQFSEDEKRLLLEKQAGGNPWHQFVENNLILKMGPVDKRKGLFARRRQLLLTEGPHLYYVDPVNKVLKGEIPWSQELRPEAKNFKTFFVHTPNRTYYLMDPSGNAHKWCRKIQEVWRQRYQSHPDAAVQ

C=CC(=O)N1CCC([C@@H]2CCNc3c(C(N)=O)c(-c4ccc(Oc5ccccc5)cc4)nn32)CC1
inhibition (enzyme activity, inhibitor; 1 µM): 18%

C[C@H]1CC[C@H](n2c3cnccc3c3cnc(Nc4ccc5c(n4)CCN(C(=O)CO)C5)nc32)CC1
remaining signal (cell-free assay; 1 µM): 100%

Cc1cc(O)c(-c2ccc([C@@H](C)CN(C)C)cc2)c2c1[nH]c(=O)c1sccc12
inhibition (enzyme activity, inhibitor; 0.1 µM): 4.15%

CN1CCN(C(=O)c2ccc(NC(=O)Nc3ccc(N(C)c4ccnc(Nc5ccc(CS(C)(=O)=O)cc5)n4)cc3)cc2)CC1
remaining binding (binding; 1 µM): 68%

C1=C/COCc2cc(ccc2OCCN2CCCC2)Nc2nccc(n2)-c2cccc(c2)COC/1
remaining binding (binding; 0.1 µM): 100%

CO[C@@H]1[C@H](N(C)C(=O)c2ccccc2)C[C@H]2O[C@]1(C)n1c3ccccc3c3c4c(c5c6ccccc6n2c5c31)C(=O)NC4
inhibition (enzyme activity, inhibitor; 1 µM): 73%

C#Cc1cnc(Nc2ccnc(CO)c2)nc1Nc1ccccc1S(C)(=O)=NC#N (centres unmarked)
remaining signal (cell-free assay; 1 µM): 100%

CC(C)S(=O)(=O)c1ccc2nccc(Nc3ccc4sc(C5CCCC5)nc4c3)c2c1
activity vs control (enzyme activity, inhibitor; 1 µM): 118%

N#Cc1ccc(NC(=O)Nc2ccccc2)cc1
remaining binding (cell-free assay, competition with immobilised ligand; 25 µM): 100%

COc1ccc2oc(-c3ccc4nc(N)oc4c3)c/c(=N\c3ccccc3NC(=O)CCN)c2c1
remaining binding (binding; 1 µM): 100%

CCCCC(=O)Nc1ccc(-c2ccc3ncn(CCC)c(=O)c3c2)cn1
remaining binding (binding, competition with immobilised ligand; 0.5 µM): 100%
